Assay results from ChEMBL document CHEMBL4184287, “Investigating PKA-RII specificity using analogs of the PKA:AKAP peptide inhibitor STAD-2” (Bioorg Med Chem, 2018).
The source made the active and inactive calls. No cut-off for these calls is given here.

Experiments:
[1] = target: cAMP-dependent protein kinase type I-alpha regulatory subunit (Homo sapiens) (UniProt P10644); assay: Binding affinity to recombinant human full length PKA-R1alpha expressed in Escherichia coli BL21 DE3-RIL cells assessed as reduction in interaction with AKAP at 20 nM by fluorescence polarization analysis
Chain of cAMP-dependent protein kinase type I-alpha regulatory subunit (Homo sapiens) (P10644 whole entry): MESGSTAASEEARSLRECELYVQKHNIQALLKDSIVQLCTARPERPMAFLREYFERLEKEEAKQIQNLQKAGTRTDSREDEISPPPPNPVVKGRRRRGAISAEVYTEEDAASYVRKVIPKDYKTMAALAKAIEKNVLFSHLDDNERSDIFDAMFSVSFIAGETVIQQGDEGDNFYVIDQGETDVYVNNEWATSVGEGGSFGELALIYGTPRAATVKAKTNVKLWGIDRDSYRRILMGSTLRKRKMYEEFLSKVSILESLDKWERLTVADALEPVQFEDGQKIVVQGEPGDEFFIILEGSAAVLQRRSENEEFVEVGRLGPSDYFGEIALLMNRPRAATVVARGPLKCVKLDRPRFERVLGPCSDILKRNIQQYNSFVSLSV
Procedure, shortened: (§1)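 Single-concentration direct FP screen: 5 μM full-length recombinant human RIα or RIβ mixed with 20 nM 5(6)-FAM-labelled peptide in 20 mM MOPS pH 7, 150 mM NaCl, 0.005% (v/v) CHAPS. Read at room temperature, Ex 482 nm/Em 520 nm, in duplicate.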

[2] = target: cAMP-dependent protein kinase type I-beta regulatory subunit (Homo sapiens) (UniProt P31321); assay: Binding affinity to recombinant human full length PKA-R1beta expressed in Escherichia coli BL21 DE3-RIL cells assessed as reduction in interaction with AKAP at 20 nM by fluorescence polarization analysis; procedure, shortened: as §1
Chain of cAMP-dependent protein kinase type I-beta regulatory subunit (Homo sapiens) (P31321 whole entry): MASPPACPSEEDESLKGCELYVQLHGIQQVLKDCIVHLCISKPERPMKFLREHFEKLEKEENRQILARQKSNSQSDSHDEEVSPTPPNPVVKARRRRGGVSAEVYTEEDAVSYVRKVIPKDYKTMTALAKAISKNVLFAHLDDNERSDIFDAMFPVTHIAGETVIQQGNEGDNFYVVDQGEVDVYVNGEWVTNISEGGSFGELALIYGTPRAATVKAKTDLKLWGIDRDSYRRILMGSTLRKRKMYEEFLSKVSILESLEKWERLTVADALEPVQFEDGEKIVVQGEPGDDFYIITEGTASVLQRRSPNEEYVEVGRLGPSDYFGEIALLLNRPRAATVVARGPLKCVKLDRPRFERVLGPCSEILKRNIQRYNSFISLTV

SMILES | Activity [1] | Activity [2]
CC(C)C[C@H](NC(=O)[C@H](C)NC(=O)[C@]1(C)CCC/C=C/CCC[C@](C)(NC(=O)[C@H](CO)NC(=O)[C@@H](NC(=O)[C@H](CC(C)C)NC(=O)[C@H](Cc2ccccc2)NC(=O)[C@H](CCCCN)NC(=O)[C@H](C)NC(=O)[C@H](CC(C)C)NC(=O)[C@H](CCCCN)NC(=O)[C@H](C)NC(=O)COCCOCCOCCN)C(C)C)C(=O)N[C@@H](C)C(=O)N[C@@H](CC(C)C)C(=O)N[C@@H](CCCCN)C(=O)N1)C(=O)N[C@@H](CCCCN)C(=O)O | inactive | inactive
CC(C)C[C@H](NC(=O)[C@H](C)NC(=O)[C@H](CCCCN)NC(=O)COCCOCCOCCN)C(=O)N[C@@H](C)C(=O)N[C@@H](CCCCN)C(=O)N[C@@H](Cc1ccccc1)C(=O)N[C@@H](CC(C)C)C(=O)N[C@H](C(=O)N[C@@H](CO)C(=O)N[C@@]1(C)CCC/C=C/CCC[C@@](C)(C(=O)N[C@@H](C)C(=O)N[C@@H](CC(C)C)C(=O)N[C@@H](CCCCN)C(=O)O)NC(=O)[C@H](CCCCN)NC(=O)[C@H](CC(C)C)NC(=O)[C@H](C)NC1=O)C(C)C | inactive | inactive
CC(C)C[C@H](NC(=O)[C@H](C)NC(=O)[C@]1(C)CCC/C=C/CCC[C@](C)(NC(=O)[C@H](CO)NC(=O)[C@@H](NC(=O)[C@H](CC(C)C)NC(=O)[C@H](C)NC(=O)[C@H](CCCCN)NC(=O)[C@H](C)NC(=O)[C@H](CC(C)C)NC(=O)[C@H](CCCCN)NC(=O)[C@H](CCCCN)NC(=O)COCCOCCOCCN)C(C)C)C(=O)N[C@@H](C)C(=O)N[C@@H](CC(C)C)C(=O)N[C@@H](CCCCN)C(=O)N1)C(=O)N[C@@H](CCCCN)C(=O)O | inactive | inactive
CC(C)C[C@H](NC(=O)[C@H](C)NC(=O)[C@]1(C)CCC/C=C/CCC[C@](C)(NC(=O)[C@H](CO)NC(=O)[C@@H](NC(=O)[C@H](CC(C)C)NC(=O)[C@H](Cc2ccccc2)NC(=O)[C@H](C)NC(=O)[C@H](C)NC(=O)[C@H](CC(C)C)NC(=O)[C@H](CCCCN)NC(=O)[C@H](CCCCN)NC(=O)COCCOCCOCCN)C(C)C)C(=O)N[C@@H](C)C(=O)N[C@@H](CC(C)C)C(=O)N[C@@H](CCCCN)C(=O)N1)C(=O)N[C@@H](CCCCN)C(=O)O | inactive | inactive
CC(C)C[C@H](NC(=O)[C@H](C)NC(=O)[C@]1(C)CCC/C=C/CCC[C@](C)(NC(=O)[C@H](CO)NC(=O)[C@@H](NC(=O)[C@H](CC(C)C)NC(=O)[C@H](Cc2ccccc2)NC(=O)[C@H](CCCCN)NC(=O)[C@H](C)NC(=O)[C@H](C)NC(=O)[C@H](CCCCN)NC(=O)[C@H](CCCCN)NC(=O)COCCOCCOCCN)C(C)C)C(=O)N[C@@H](C)C(=O)N[C@@H](CC(C)C)C(=O)N[C@@H](CCCCN)C(=O)N1)C(=O)N[C@@H](CCCCN)C(=O)O | inactive | inactive
CC(C)C[C@@H]1NC(=O)[C@H](C)NC(=O)[C@@](C)(NC(=O)[C@H](CO)NC(=O)[C@@H](NC(=O)[C@H](CC(C)C)NC(=O)[C@H](Cc2ccccc2)NC(=O)[C@H](CCCCN)NC(=O)[C@H](C)NC(=O)[C@H](CC(C)C)NC(=O)[C@H](CCCCN)NC(=O)[C@H](CCCCN)NC(=O)COCCOCCOCCN)C(C)C)CCC/C=C/CCC[C@@](C)(C(=O)N[C@@H](C)C(=O)N[C@@H](C)C(=O)N[C@@H](CCCCN)C(=O)O)NC(=O)[C@H](CCCCN)NC1=O | inactive | inactive
CC(C)C[C@H](NC(=O)[C@H](C)NC(=O)[C@]1(C)CCC/C=C/CCC[C@](C)(NC(=O)[C@H](C)NC(=O)[C@@H](NC(=O)[C@H](CC(C)C)NC(=O)[C@H](Cc2ccccc2)NC(=O)[C@H](CCCCN)NC(=O)[C@H](C)NC(=O)[C@H](CC(C)C)NC(=O)[C@H](CCCCN)NC(=O)[C@H](CCCCN)NC(=O)COCCOCCOCCN)C(C)C)C(=O)N[C@@H](C)C(=O)N[C@@H](CC(C)C)C(=O)N[C@@H](CCCCN)C(=O)N1)C(=O)N[C@@H](CCCCN)C(=O)O | inactive | inactive
CC(C)C[C@H](NC(=O)[C@H](C)NC(=O)[C@]1(C)CCC/C=C/CCC[C@](C)(NC(=O)[C@H](CO)NC(=O)[C@H](C)NC(=O)[C@H](CC(C)C)NC(=O)[C@H](Cc2ccccc2)NC(=O)[C@H](CCCCN)NC(=O)[C@H](C)NC(=O)[C@H](CC(C)C)NC(=O)[C@H](CCCCN)NC(=O)[C@H](CCCCN)NC(=O)COCCOCCOCCN)C(=O)N[C@@H](C)C(=O)N[C@@H](CC(C)C)C(=O)N[C@@H](CCCCN)C(=O)N1)C(=O)N[C@@H](CCCCN)C(=O)O | inactive | inactive
CC(C)C[C@H](NC(=O)[C@H](C)NC(=O)[C@]1(C)CCC/C=C/CCC[C@](C)(NC(=O)[C@H](CO)NC(=O)[C@@H](NC(=O)[C@H](CC(C)C)NC(=O)[C@H](Cc2ccccc2)NC(=O)[C@H](CCCCN)NC(=O)[C@H](C)NC(=O)[C@H](CC(C)C)NC(=O)[C@H](CCCCN)NC(=O)[C@H](CCCCN)NC(=O)COCCOCCOCCN)C(C)C)C(=O)N[C@@H](C)C(=O)N[C@@H](C)C(=O)N[C@@H](CCCCN)C(=O)N1)C(=O)N[C@@H](CCCCN)C(=O)O | inactive | inactive
CC(C)C[C@H](NC(=O)[C@H](C)NC(=O)[C@]1(C)CCC/C=C/CCC[C@](C)(NC(=O)[C@H](CO)NC(=O)[C@@H](NC(=O)[C@H](CC(C)C)NC(=O)[C@H](Cc2ccccc2)NC(=O)[C@H](CCCCN)NC(=O)[C@H](C)NC(=O)[C@H](CC(C)C)NC(=O)[C@H](CCCCN)NC(=O)[C@H](CCCCN)NC(=O)COCCOCCOCCN)C(C)C)C(=O)N[C@@H](C)C(=O)N[C@@H](CC(C)C)C(=O)N[C@@H](CCCCN)C(=O)N1)C(=O)N[C@@H](CCCCN)C(=O)O | inactive | inactive
CC(C)C[C@@H]1NC(=O)[C@H](C)NC(=O)[C@@](C)(NC(=O)[C@H](CO)NC(=O)[C@@H](NC(=O)[C@H](CC(C)C)NC(=O)[C@H](Cc2ccccc2)NC(=O)[C@H](CCCCN)NC(=O)[C@H](C)NC(=O)[C@H](CC(C)C)NC(=O)[C@H](CCCCN)NC(=O)[C@H](CCCCN)NC(=O)COCCOCCOCCN)C(C)C)CCC/C=C/CCC[C@@](C)(C(=O)N[C@@H](C)C(=O)N[C@@H](CC(C)C)C(=O)N[C@@H](CCCCN)C(=O)O)NC(=O)[C@H](C)NC1=O | inactive | inactive
CC(C)C[C@H](NC(=O)[C@H](C)NC(=O)[C@]1(C)CCC/C=C/CCC[C@](C)(NC(=O)[C@H](CO)NC(=O)[C@@H](NC(=O)[C@H](C)NC(=O)[C@H](Cc2ccccc2)NC(=O)[C@H](CCCCN)NC(=O)[C@H](C)NC(=O)[C@H](CC(C)C)NC(=O)[C@H](CCCCN)NC(=O)[C@H](CCCCN)NC(=O)COCCOCCOCCN)C(C)C)C(=O)N[C@@H](C)C(=O)N[C@@H](CC(C)C)C(=O)N[C@@H](CCCCN)C(=O)N1)C(=O)N[C@@H](CCCCN)C(=O)O | inactive | inactive
CC(C)C[C@H](NC(=O)[C@H](C)NC(=O)[C@]1(C)CCC/C=C/CCC[C@](C)(NC(=O)[C@H](CO)NC(=O)[C@@H](NC(=O)[C@H](CC(C)C)NC(=O)[C@H](Cc2ccccc2)NC(=O)[C@H](CCCCN)NC(=O)[C@H](C)NC(=O)[C@H](CC(C)C)NC(=O)[C@H](CCCCN)NC(=O)[C@H](CCCCN)NC(=O)COCCOCCOCCN)C(C)C)C(=O)N[C@@H](C)C(=O)N[C@@H](CC(C)C)C(=O)N[C@@H](CCCCN)C(=O)N1)C(=O)N[C@@H](C)C(=O)O | inactive | inactive
